In publication PMC3904296 (Journal of medicinal chemistry, 2013):

Legend:
[1] = target: CB1Rs endogenously expressed in Neuro2A cells (Mus musculus, UniProt P47746); test: Adenylyl cyclase assay in Neuro2A cells; assay type: cell-based; conditions: for antagonism of AC-inhibition produced by the CB1R full agonist 3: 1 μM concentration of antagonist, 10^−7 M concentration of 3, Figure 3B; for inhibition of AC-activity via CB1Rs (concentration-effect curves): Neuro2A cells, Figure 3A
CHO-WT cells = test: Adenylyl cyclase assay in CHO-WT cells not expressing CB2Rs; assay type: cell-based; conditions: Figure 4B
male NIH Swiss mice [2] = test: Oral EtOH self-administration; assay type: in vivo; conditions: 10 mg/kg i.p. daily for 10 days
CB2Rs in CHO-hCB2 cells = CB2Rs in CHO-hCB2 cells (Homo sapiens, UniProt P34972); test: Adenylyl cyclase assay in CHO-hCB2 cells; assay type: cell-based; conditions: Figure 4A
CB2Rs in CHO-hCB2 cells, sequence (P34972 whole entry): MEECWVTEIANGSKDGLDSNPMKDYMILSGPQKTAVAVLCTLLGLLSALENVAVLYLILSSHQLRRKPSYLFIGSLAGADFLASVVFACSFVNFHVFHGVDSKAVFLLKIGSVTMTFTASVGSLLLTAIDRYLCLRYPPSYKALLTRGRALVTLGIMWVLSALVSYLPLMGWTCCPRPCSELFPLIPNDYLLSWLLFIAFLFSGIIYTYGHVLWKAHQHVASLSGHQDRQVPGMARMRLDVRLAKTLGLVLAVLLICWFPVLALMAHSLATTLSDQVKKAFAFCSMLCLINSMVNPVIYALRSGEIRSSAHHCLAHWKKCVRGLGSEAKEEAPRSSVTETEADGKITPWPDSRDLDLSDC

male NIH Swiss mice [3] = test: Thermoregulation assay; assay type: in vivo; conditions: 10 mg/kg intraperitoneal, Figure 5
Outline: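 Under isoflurane, a glass-encapsulated radiotelemetry probe was implanted in the peritoneal cavity. Mice recovered at least 7 days and were housed singly. On test days they were weighed, and baseline core temperature was recorded for at least 1 h. Drug or equal-volume vehicle was then injected, 4–8 mice per group. […] Data are mean ± SEM, analysed by one-way ANOVA with Tukey post-test.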

CB1Rs = conditions: cited from earlier work

CB1Rs endogenously expressed in Neuro2A cells, sequence (P47746 whole entry): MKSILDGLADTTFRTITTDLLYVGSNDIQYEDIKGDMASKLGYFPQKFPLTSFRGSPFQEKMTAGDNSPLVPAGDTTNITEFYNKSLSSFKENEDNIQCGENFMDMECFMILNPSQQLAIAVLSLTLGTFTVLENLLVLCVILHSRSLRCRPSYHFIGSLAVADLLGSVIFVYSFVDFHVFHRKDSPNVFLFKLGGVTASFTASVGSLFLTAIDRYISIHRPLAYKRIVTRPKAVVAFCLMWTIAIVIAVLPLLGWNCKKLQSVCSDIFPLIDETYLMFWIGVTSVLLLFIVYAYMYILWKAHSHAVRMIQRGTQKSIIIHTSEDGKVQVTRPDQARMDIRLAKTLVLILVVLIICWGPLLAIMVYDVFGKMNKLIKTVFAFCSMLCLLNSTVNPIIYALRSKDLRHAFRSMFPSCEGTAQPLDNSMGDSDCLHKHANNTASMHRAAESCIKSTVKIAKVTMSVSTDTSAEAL

CC1=CC[C@@H]2[C@@H](C1)c1c(O)cc(CC#CCCCNS(C)(=O)=O)cc1OC2(C)C [Compound O-2050, reference compound]
antagonism of AC-inhibition produced by the CB1R full agonist 3 [1]: significantly antagonized AC-inhibition

CCCCn1cc(-c2ccc3ccccc3c2)c2cccc(OC)c21 [Compound 30, 1-Butyl-7-methoxy-3-(naphthalen-2-yl)-1H-indole]
antagonism of AC-inhibition produced by the CB1R full agonist 3 [1]: antagonize AC-inhibition produced by CB1R-agonist | inhibition of AC-activity via CB1Rs (concentration-effect curves) [1]: very little inhibition of AC-activity | modification of AC-activity in CHO-WT cells (CHO-WT cells): neither 27 nor 30 significantly modified AC-activity | EtOH preference (two-bottle choice, 10% EtOH vs water) (male NIH Swiss mice [2]): reduced EtOH preference | body weight across the treatment period (male NIH Swiss mice [2]): did not decrease body weight | total fluid consumption (male NIH Swiss mice [2]): without affecting total fluid consumption | inhibition of AC-activity at CB2Rs (concentration-effect curves) (CB2Rs in CHO-hCB2 cells): 40–50%

CCCCn1cc(C(=O)c2cccc3ccccc23)c2ccccc21 [Compound 3, (1-butyl-1H-indol-3-yl)(naphthalen-1-yl)methanone]
hypothermic effect (core body temperature) (male NIH Swiss mice [3]): elicited a profound hypothermic effect

CCCCn1cc(Cc2cccc3ccccc23)c2cccc(OC)c21 [Compound 27, 1-Butyl-7-methoxy-3-(naphthalen-1-ylmethyl)-1H-indole]
antagonism of AC-inhibition produced by the CB1R full agonist 3 [1]: antagonize AC-inhibition produced by CB1R-agonist | inhibition of AC-activity via CB1Rs (concentration-effect curves) [1]: very little inhibition of AC-activity | modification of AC-activity in CHO-WT cells (CHO-WT cells): neither 27 nor 30 significantly modified AC-activity | EtOH preference (two-bottle choice, 10% EtOH vs water) (male NIH Swiss mice [2]): reduced EtOH preference | body weight across the treatment period (male NIH Swiss mice [2]): did not decrease body weight | total fluid consumption (male NIH Swiss mice [2]): without affecting total fluid consumption | inhibition of AC-activity at CB2Rs (concentration-effect curves) (CB2Rs in CHO-hCB2 cells): 40–50%

CCCCn1cc(C(=O)c2cccc3ccccc23)c2cccc(O)c21 [Compound 4, reference compound]
inhibition of AC-activity via CB1Rs (concentration-effect curves) [1]: 50–60% | intrinsic activity at CB1Rs in [35S]GTPγS functional assay (CB1Rs): lacks intrinsic activity

Cc1c(C(=O)NN2CCCCC2)nn(-c2ccc(Cl)cc2Cl)c1-c1ccc(Cl)cc1 [rimonabant, reference compound]
EtOH preference (two-bottle choice, 10% EtOH vs water) (male NIH Swiss mice [2]): decreased EtOH preference | body weight across the treatment period (male NIH Swiss mice [2]): decreased body weight | total fluid consumption (male NIH Swiss mice [2]): without altering total fluid intake
